# High-throughput results: PubChem BioAssay, several laboratories
# Hits are enriched below; roughly 2.9% of the tested compounds scored in any of these assays.
# SENP7 inh – SENP7 protease inhibition | recombinant SENP7, Z-RLRGG-aminoluciferin luminescence, 40 min | AID 434973 | Q9BQF6 | hit rate 1.5% among 330,000 | inhibition, % at 5 µM;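 active means inhibition above about 50% at the single test dose, limit read from the data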;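 further: plate controls were DMSO with enzyme for no effect and no enzyme buffer wells for full effect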
# Target sequence (Q9BQF6 706-1050 limits assumed): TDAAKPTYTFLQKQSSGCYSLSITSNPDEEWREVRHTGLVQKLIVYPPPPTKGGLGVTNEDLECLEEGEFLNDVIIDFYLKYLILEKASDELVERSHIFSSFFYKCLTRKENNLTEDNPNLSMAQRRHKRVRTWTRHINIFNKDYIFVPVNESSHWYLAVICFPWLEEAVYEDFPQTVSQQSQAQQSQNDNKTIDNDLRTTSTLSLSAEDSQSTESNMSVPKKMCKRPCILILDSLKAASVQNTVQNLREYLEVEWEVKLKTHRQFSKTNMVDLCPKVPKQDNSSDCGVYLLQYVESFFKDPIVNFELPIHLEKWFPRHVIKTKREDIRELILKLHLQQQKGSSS
# SENP8 block-1 – blocks human SENP8 cleavage of Nedd8 substrate. Q96LD8. recombinant SENP8, Nedd8 substrate fluorescence. inhibition, % at 20 µM. hit rate 0.64% among 360,000. AID 602440; in the data active means inhibition mostly above about 40%, no sharp cut-off; inactive means mostly below about 27%
# Target sequence (Q96LD8 whole entry, looked up): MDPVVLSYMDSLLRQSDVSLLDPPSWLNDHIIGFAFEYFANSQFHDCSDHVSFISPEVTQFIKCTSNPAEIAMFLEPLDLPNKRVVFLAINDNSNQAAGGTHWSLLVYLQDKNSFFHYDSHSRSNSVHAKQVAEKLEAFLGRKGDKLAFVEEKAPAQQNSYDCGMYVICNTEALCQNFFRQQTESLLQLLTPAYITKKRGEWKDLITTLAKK
# SENP1 FRET inh – inhibitors of human SENP1 SUMO protease catalytic domain | Q9P0U3 | recombinant SENP1 catalytic domain, CyPet-SUMO1-YPet FRET cleavage | inhibition, % at 10 µM | hit rate 0.21% among 360,000 | AID 624204;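 active means inhibition at least 30% at 10 µM, raw YFP signal under a set limit, fluorescence ratio 0.5 to 1.5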;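 further: 0% = enzyme with DMSO and 100% = no enzyme wells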
#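 Assay system: hSENP1 catalytic domain, recombinant. Amount: SENP1 enzyme, 20 pM final. Schedule: 50 min reaction, RT, dark. Technique: FRET, CFP and YFP emission. Control set: no-enzyme wells low, DMSO-plus-enzyme wells high control.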
# SENP6 inh – inhibitors of human SENP6 protease. Recombinant SENP6 catalytic domain, aminoluciferin luminescence. inhibition, % at 10 µM. hit rate 1.8% among 330,000;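 active means inhibition above about 50% at the single tested dose, limit read from the data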;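 further: plate controls were DMSO wells with enzyme for no effect and DMSO wells lacking enzyme for full effect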
# HSP90 refold inh – blocks HSP90-mediated luciferase refolding in reticulocyte lysate | Rabbit reticulocyte lysate, luciferase refolding luminescence, 3 h | inhibition, % at 5.6 µM | hit rate 0.91% among 290,000;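 active means inhibition above the screen-wide mean plus 3 SD, computed separately per campaign, cut at about 16% in these data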;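 further: 0% = DMSO wells and 100% = 60 µM geldanamycin wells; inhibitors lower the luminescence because luciferase stays unfolded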
# SENP8 block-2 – inhibitors of human SENP8 protease; purified SENP8, Z-RLRGG-aminoluciferin cleavage, luminescence; inhibition, % at 10 µM; hit rate 1.2% among 330,000; in the data active means inhibition above about 50%
# An asterisk follows results filed as active; i = inactive; / = no result shown.
SMILES,SENP7 inh,SENP8 block-1,SENP1 FRET inh,SENP6 inh,HSP90 refold inh,SENP8 block-2
O=C(N[C@H]1/C=C\[C@@H](O)CCCC1)OCc1ccccc1,3.9,11.7,2.1,/,/,/
O=c1cc2c(=O)oc3cc(O)c(O)oc3c2c(O)c1O,/,12.6,30.2*,/,-0.9,/
O=c1c(-c2ccccc2)c1-c1ccccc1,-13.0,/,/,-15.9,20.2*,-12.6
COc1ccc(C(=O)C2CCCN(C(=O)c3cc(C4CC4)[nH]n3)C2)c(C)c1 (centres undefined),-4.4,6.0,0.5,0.2,1.8,-1.9
COc1ccccc1-c1nc2ccccc2nc1-c1ccccc1OC,-6.0,-247.9,-2.3,-0.1,2.8,3.9
Cc1csc(NC(=O)c2ccc(C(=O)Nc3nc(C)cs3)cc2)n1,14.0,/,/,25.0,-0.5,17.3
Nc1[nH]n(-c2ccccc2)c(=O)c1N=Nc1ccc2c(c1)OCO2,68.7*,52.3*,4.9,64.5*,-1.7,51.5*
COC(=O)c1cccc(-n2sc3ccccc3c2=O)c1,19.1,8.2,4.1,70.1*,/,57.0*
CCN(CC)C(=O)c1ccc2nc([C@@H]3O[C@H](CO)[C@H](O)[C@H](O)[C@H]3O)[nH]c2c1,/,12.4,-1.9,/,/,/
CC1=NN(c2nc(-c3ccc(C)cc3)cs2)C(=O)C1N=Nc1cccc(O)c1 (centres undefined),-2.3,35.8*,4.2,-7.3,3.4,7.7
N/C(=N\O)c1ccc(Cl)cc1Cl,7.7,-0.3,0.9,-9.5,-0.6,6.6
CCC(=O)Nc1ccc(NC(=O)c2cccc(OC)c2)nc1,41.1,20.7,-1.5,42.3,1.0,11.4
COc1cc(OC)cc(C(=O)N2CCN(C3CCC(C)CC3)CC2)c1 (centres undefined),/,1.4,-88.8,/,/,/
Cc1ccc(S(=O)(=O)N2CCN(CC(=O)Nc3ccccc3C(=O)NC3CC3)CC2)cc1,5.0,12.1,-1.2,-8.4,/,7.3
Fc1ccc2c(c1)C(c1ccc(N3CCOCC3)cc1)=NNC(c1cccs1)=N2,2.8,-141.0,42.3*,-5.3,1.7,-1.7
COc1cc(/C=C2\SC(=S)N(N3CCOCC3)C2=O)cc(OC)c1OC,-10.0,31.9,4.1,-26.4,-2.4,2.9
COc1cc(C(=O)OCC(=O)Nc2ccccc2)cc2c1OCCO2,/,0.4,0.6,/,/,/
O=C(Nc1ccccc1)N1CC=C(c2ccccc2)CC1,4.4,/,/,18.5,-12.0,0.8
Cc1[nH]n(-c2ccccc2)c(=O)c1C(C[N+](=O)[O-])c1ccc(Cl)cc1 (centres undefined),22.2,45.2*,1.1,23.3,-3.2,-3.2
COc1ccccc1C(=O)N/C(=C\c1cn(C)c2ccccc12)C(=O)NCCCN1CCOCC1,11.2,-17.6,-3.7,-6.9,-4.2,-6.2
COc1ccc(NS(=O)(=O)c2ccc(C)c(C(=O)NCCCN3CCCC3=O)c2)cc1,-3.2,10.6,0.3,-23.2,/,-5.8
Cc1ccc(N=Nc2c(C)[nH]n(C(N)=S)c2=O)cc1,62.7*,18.0,2.3,78.7*,-3.6,73.7*
CC(/C=N/N1CCN(c2ccccn2)CC1)=C\c1ccccc1,62.9*,2.0,2.8,58.9*,-1.0,31.1
CNc1ccc(/C=C\CCCO)cn1,/,i,-1.6,/,/,/
CCNC(=O)C1(C)CCCN(C(=O)c2cccnc2Oc2ccccc2)C1 (centres undefined),/,8.7,-0.4,/,/,/
SMILES,SENP7 inh,SENP8 block-1,SENP1 FRET inh,SENP6 inh,HSP90 refold inh,SENP8 block-2
CN(C)CCNc1ccc(CO)c2sc3ccc(O)cc3c(=O)c12,/,45.1*,27.4,/,/,/
COC(=O)C1CCN(C2CN(Cc3ccc(C)cc3)S(=O)(=O)C2)CC1 (centres undefined),/,11.5,-1.6,/,/,/
O=C(Nc1ccc(Cl)c(Cl)c1)Nc1nccs1,25.9,29.3,-5.0,64.7*,0.9,35.7
O=[N+]([O-])c1ccc(CSc2nc3ccccc3[nH]2)cc1,60.9*,18.3,1.7,58.2*,1.5,34.4
CN(CC(=O)Nc1ccccc1Br)C(=O)c1cc2c(s1)CCCCC2,0.6,-6.0,-5.4,11.6,/,-4.7
CC(=O)OC(C)C1C2=C(C(=O)CC1(C)O)C(=O)c1c(ccc(-c3ccc4c(c3O)C(=O)C3=C(C4=O)C(C(C)OC(C)=O)C(C)(O)CC3=O)c1O)C2=O (centres undefined),/,49.4*,25.7,/,/,/
Cc1cc2c(=Cc3ccc(N(C)C)cc3)c3ccccc3n2[n+]1C,/,43.3*,41.1*,/,/,/
Cc1c(C(=O)NCc2ccc([N+](=O)[O-])cc2)sc(=O)n1Cc1ccc(-c2ccccc2)cc1,/,1.7,-5.8,/,/,/
C/C(=N\Nc1nc2ccccc2[nH]1)c1ccccn1,-0.8,-3.7,-0.6,59.4*,19.1*,32.2
Cn1c(O)c(/C=N/Nc2ccccc2)c(=O)n(C)c1=O,-12.4,17.3,4.5,-14.1,16.1*,-9.6
CC1CC(C)(C)Nc2ccc(N=O)cc21 (centres undefined),/,45.0*,-4.5,/,-0.8,/
CC(C)c1ccc(/C=C/c2ccc(=O)n(C)n2)cc1,84.5*,-374.3,1.5,83.7*,-4.1,69.4*
C[C@@H]1CN([C@@H](C)CO)C(=O)CCCn2nncc2CO[C@H]1CN(C)Cc1cccc2c1OCCCO2,/,1.6,1.1,/,/,/
Cc1ccc(C(=O)NCC(=O)N(C)Cc2ccccc2C)s1,/,14.6,-1.7,/,/,/
COc1ccc2c(c1)CC/C2=N\OC(=O)c1ccccc1OC,67.2*,25.0,1.2,68.5*,-2.7,42.1
Cc1ccc(NC(=S)NNC(=O)Nc2ccccc2)cc1,47.2,12.8,0.3,52.5*,0.0,29.3
COC(=O)[C@]12CCCCC=C1N(Cc1ccccc1)C(=O)[C@H](CC(=O)NCc1ccccc1)C2,/,22.2,1.6,/,/,/
CCCCC(=Nc1ccc(N)cc1)C1=C(O)C(C(=O)OC)C(C)(C)CC1=O (centres undefined),6.4,54.1*,48.2*,13.7,4.5,-2.2
C/C=C/c1ccc(O)c(OC)c1,-18.3,16.8,-0.1,-10.1,/,-15.9
S=C(NCCc1cccc(Cl)c1)NC1CCCCC1,-4.5,4.6,1.4,-3.8,-8.2,-1.0
COc1ccc(-c2ccc(C(=O)Nc3cccc(N(C)C)c3)c3occc23)c(C)c1,/,-22.4,-2.0,/,/,/
COc1ccccc1N1CCN(/N=C/C(Cl)=C/c2ccccc2)CC1,45.4,14.1,1.2,71.8*,3.2,57.1*
NC(=O)c1ccc(NC(=O)COC(=O)c2cc3ccccc3cc2O)cc1,-2.4,-141.1,-4.2,0.8,/,-3.9
C[C@]12CC[C@@H]3c4cc(O)c(O)cc4CC[C@H]3[C@@H]1CC[C@@H]2O,11.3,40.8*,1.5,1.2,-2.6,-4.4
COC1=CC(=O)C(OC)=C(OC)C1=O,/,40.9*,-24.2,/,/,/
COc1ccc(OC)c(CNc2ccc3c(c2)nc(C)n3C)c1,-3.4,-71.5,0.7,1.1,3.8,12.0
Cc1ccc(NC2=C/C(=N/S(=O)(=O)c3cccs3)c3ccccc3C2=O)cc1C,/,60.6*,1.2,/,2.0,/
COc1ccc(N=Nc2nc(-c3ccccc3)c(-c3ccccc3)[nH]2)cc1,2.1,25.3,36.8*,-2.9,-2.3,-2.9
Nc1ccc(N2CCN(C(=O)c3cccs3)CC2)cc1,-4.1,49.5*,25.9,-2.6,0.5,-7.8
